We go through two compounds from article PMC5450914 (Bioorganic & medicinal chemistry, 2017).

Experiment [1] deals with T1, Recombinant GGDPS (Homo sapiens, UniProt O95749).
T1 sequence (O95749 1-300): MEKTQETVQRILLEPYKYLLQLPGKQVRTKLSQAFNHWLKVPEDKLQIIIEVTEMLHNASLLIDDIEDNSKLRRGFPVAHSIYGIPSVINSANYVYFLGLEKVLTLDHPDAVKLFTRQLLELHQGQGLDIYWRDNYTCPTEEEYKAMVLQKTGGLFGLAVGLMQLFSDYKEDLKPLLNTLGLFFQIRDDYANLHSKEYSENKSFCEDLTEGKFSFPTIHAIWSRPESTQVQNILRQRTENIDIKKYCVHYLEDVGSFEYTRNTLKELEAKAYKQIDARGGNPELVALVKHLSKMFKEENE
Put plainly: GGDPS enzyme assay. The format is biochemical.

Experiment [2] concerns RPMI-8226 cells. Put plainly: Disruption of protein geranylgeranylation in myeloma cells. The format is cell-based. The settings on record: 48 hours. An outline of the steps:
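RPMI-8226 myeloma cells exposed 48 h to varying test compound concentrations, with lovastatin 10 μM as comparator. Rap1a: RIPA whole-cell lysate, antibody recognising only unmodified protein, β-tubulin loading control. Rab6: Triton X-114 detergent (membrane) fraction, calnexin loading control, densitometry normalised to calnexin and to untreated cells. Equal BCA-quantified protein resolved by SDS-PAGE, transferred to PVDF, detected with HRP secondary and ECL.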

For the compound `CC(C)=CCC/C(C)=C/CCCn1cc(CC(P(=O)([O-])[O-])P(=O)([O-])[O-])nn1.[Na+].[Na+].[Na+].[Na+]` [17b, Sodium (4E)–(2–(1–(5,9–dimethyldeca–4,8–dienyl)–1H–1,2,3–triazol–4–yl)ethane–1,1–diyl)bis(phosphonate)], the “potency relative to geranyl 1 (GGDPS inhibitory activity)” value in experiment [1] (compared with previously reported compound 1) is reported as “six-fold more potent”. Also, in experiment [1] (compared with previously reported compound 4), the “fold less potent than homogeranyl 4 (GGDPS inhibitory activity)” value was 15 fold. Consider `CC(C)=CCC/C(C)=C\CCCn1cc(CC(P(=O)([O-])[O-])P(=O)([O-])[O-])nn1.[Na+].[Na+].[Na+].[Na+]` [17c, Sodium (4Z)–(2–(1–(5,9–dimethyldeca–4,8–dienyl)–1H–1,2,3–triazol–4–yl)ethane–1,1–diyl)bis(phosphonate)], for which the “lowest concentration at which disruption of protein geranylgeranylation was seen” value in experiment [2] stood at 0.5 µM.
